Screening data: PubChem BioAssay, several laboratories
An excerpt weighted towards active compounds, which were near 1.2% of everything screened.
PfG6PD inh: PfG6PD (Plasmodium falciparum) enzyme inhibition | PfGluPho enzyme, NADPH resazurin-diaphorase fluorescence | inhibition, % at 20 µM | actives 0.78% (n = 350,000);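 active = inhibition reaching at least a set limit at 20 µM in the primary screen, cut at about 59% in these data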;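 also: 0% = DMSO wells with substrate and 100% = DMSO wells lacking glucose-6-phosphate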
Tb hexokinase: T. brucei hexokinase 1 inhibition. actives 0.11% (n = 220,000). inhibition, % at 10 µM. recombinant TbHK1, G6PDH-coupled NADH A340;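 active = inhibition of 50% or more in the single-dose primary screen; inactive = inhibition below 50%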
G6PDH counter: counter-screen for G6PDH assay hits: L. mesenteroides G6PDH inhibition. actives 0.12% (n = 200,000). inhibition, % at 5 µM. Purified L. mesenteroides G6PDH, diaphorase/resazurin coupled fluorescence, 45 min. AID 1020; in the data active = inhibition above about 50%
HKDC1 inhibitor: HKDC1 (human) hexokinase inhibition | recombinant HKDC1, G6PDH/diaphorase resazurin coupled fluorescence | inhibition, % at 20 µM | actives 0.16% (n = 340,000) | AID 493160;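 active = inhibition above about 35% when tested at 20 µM, limit read from the data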;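 also: plate controls were DMSO wells with enzyme for no effect and DMSO wells lacking enzyme for full effect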
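Test system: recombinant HKDC1 (HK5) hexokinase enzyme, produced in-house; Amount: enzyme 5 µg/mL final; Buffer or medium: Tris pH 8.0 buffer with MgCl2, Tween-20, BSA, BME; Reagent: glucose and ATP substrates; Doses: 20 µM test compound, 1% DMSO; Incubation: 90 min reaction incubation at room temperature, dark; Detection: resorufin fluorescence at 613 nm.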
Diaph inh CS: inhibits diaphorase or chemically oxidizes, flagging diaphorase assay artifacts; actives 0.69% (n = 190,000); inhibition, % at 20 µM; diaphorase resazurin-to-resorufin fluorescence, NADH, 16 min; bacterial (C. kluyveri) enzyme, not human;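 active = primary screen inhibition at 20 µM above a set limit, cut at about 50% in these data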;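 also: plate controls were DMSO with full reaction for no effect and wells lacking NADH for full effect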
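Assay system: diaphorase enzyme from Clostridium kluyveri; Input: enzyme working solution with 0.14 U/mL diaphorase; Timing: 16 min at room temperature; Technique: resorufin fluorescence, excitation 544 nm, emission 590 nm; Benchmarks: positive control minus NADH, DMSO neutral control.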
The depositor's hits bear a star; x = no result given.

SMILES	PfG6PD inh	Tb hexokinase	G6PDH counter	HKDC1 inhibitor	Diaph inh CS
CCc1ccc(N2CC(C(=O)N/N=C/c3cc([N+](=O)[O-])ccc3O)CC2=O)cc1 (stereo not drawn)	-42	-10	-12	-8	51*
CCc1noc(C)c1C(=O)Nc1cc(Cl)ccc1N1CCCC1	-4	x	x	-7	x
S=C(NCCN1CCOCC1)N/N=C/c1cccs1	1	x	x	1	x
COc1cc2c(C#N)c(N3CCCC3)nc(N)c2c(N)n1	20	-7	x	26	x
CC(C)N(C(=O)Nc1ccc2nsnc2c1)C(C)C	55	-10	52*	18	60*
Cc1sc2nc(CN3CCOCC3)[nH]c(=S)c2c1C	41	-8	-12	-8	73*
COc1ccccc1N1CCN(S(=O)(=O)CCNC(=O)C(C)Oc2ccccc2)CC1 (stereo not drawn)	-4	x	x	x	x
Oc1ccc(/C=N/N=C/c2ccc(O)c(O)c2)cc1O	17	x	x	2	x
S=c1[nH]cnc2scc(-c3ccccc3)c12	1	23	-14	-2	64*
CN(C)c1ccc(/C=N/NC(=O)c2ccccc2Cl)cc1	8	-47	-2	13	14
Nc1ccn([C@@H]2O[C@H](CNS(=O)(=O)c3cc4ccccc4s3)[C@@H](O)[C@H]2O)c(=O)n1	11	x	x	x	x
COc1ccc(OCC(=O)Nn2c(-c3ccc(OC)cc3)nc3ccccc3c2=O)cc1	-15	-6	9	-4	-4
N=C1S/C(=C\c2ccc(-c3ccccc3C(=O)O)o2)C(=O)N1c1ccc2c(c1)OCO2	1	4	2	18	67*
CCCN(CCC)C(=O)C1CCN(c2ccc(S(=O)(=O)N3CCOCC3)cc2[N+](=O)[O-])CC1	1	x	x	-3	x
CC(C)(C)c1cc[n+](C2=C([O-])c3ccccc3C(=O)/C2=N\S(=O)(=O)c2cccs2)cc1	44	-21	x	17	x
CCc1cc2c(=O)n(CCC(C)C)c(=S)[nH]c2s1	18	-11	-6	-1	56*
CC(C)(C)c1ccc(Cn2c(=O)cnc3ccccc32)cc1	-23	x	x	7	x
Cc1cccc(NC(=O)N2CCC(n3nnc4cc(C)ccc43)CC2)c1	-10	-2	19	15	79*
O=C(CSc1n[nH]c(-c2ccccc2)n1)Nc1ncc(Br)cc1Br	19	6	1	48*	59*
CCCNC1=C(N(C(C)=O)c2cccc(F)c2)C(=O)c2ccccc2C1=O	20	29	52*	19	34
Cc1cc(C)cc(N(C(=O)CNS(=O)(=O)c2ccccc2)C(C(=O)NCc2ccccc2)c2ccc(C)o2)c1 (stereo not drawn)	-18	26	6	3	13
CCCCN(Cc1ccco1)C(=O)c1cc2c(=O)[nH]c3ccc(C)cc3c2s1	21	-38	2	2	57*
O=C(CCCC(=O)NN=Cc1ccc(Cl)cc1Cl)NN=Cc1ccc(Cl)cc1Cl	-18	x	x	-11	x
CC(=O)c1ccc(NC(=O)c2ccc(C)c(Br)c2)cc1	14	5	8	17	94*
O=[N+]([O-])c1cc(CN2CCN(c3ccccc3)CC2)c(O)c2ncccc12	2	-4	62*	17	10
SMILES	PfG6PD inh	Tb hexokinase	G6PDH counter	HKDC1 inhibitor	Diaph inh CS
O=C(N/N=C/c1cc2c3c(c1O)CCCN3CCC2)c1ccccc1O	4	-23	1	-9	63*
COc1cccc(OC)c1C(=O)NNC(=O)c1cccnc1	1	-10	x	-5	x
S=c1nc(-c2sccc2OCc2ccc(Cl)cc2Cl)[nH][nH]1	11	16	-4	-4	54*
Nc1ccccc1NC1CCCCC1	2	7	10	0	82*
Cc1cc(C)cc(N2C(=O)C=CC2=O)c1	86*	x	x	-6	x
O=C1/C(=C\c2ccc(O)c(O)c2)C(c2ccccc2)=NN1c1ccccc1	-3	-3	17	12	65*
O=c1cc(O)c2sc(Nc3cccc(C(F)(F)F)c3)nc2[nH]1	20	-1	16	22	66*
COc1ccc(S(=O)(=O)Nc2cc(Sc3ncn[nH]3)c(O)c3ccccc23)cc1	x	15	54*	x	20
C[C@H]1CN([C@@H](C)CO)S(=O)(=O)c2ccc(-c3ccccc3)cc2O[C@H]1CN(C)C(=O)C1CCC1	-9	x	x	x	x
Cc1cc(O)c(Oc2cc(C)cc(O)c2O)c(O)c1	49	12	39	5	71*
CCOc1cc(CNc2ccc3cn[nH]c3c2)ccc1OC	33	-11	33	15	57*
O=C(c1cc(-c2ccc(Cl)cc2)n(-c2ccc(Cl)c(Cl)c2)n1)N1CCOCC1	31	-7	-13	3	23
C=CCc1cccc2cc(C(=O)Nc3ccccc3C(=O)O)c(=O)oc12	14	1	4	11	93*
O=[N+]([O-])c1cc([N+](=O)[O-])c2cccnc2c1Oc1ccccc1O	-4	-12	-10	1	60*
Cc1no[n+]([O-])c1COc1cccc(/C=C2\N=C(c3ccccc3)OC2=O)c1	-4	33	-10	9	16
CCCC1=NN2C(=N)/C(=C\c3ccc(SCc4ccco4)o3)C(=O)N=C2S1	26	5	-2	28	51*
Cc1cccc2nc(-c3ccco3)c(Nc3ccc4c(c3)OCO4)n12	6	0	9	3	72*
O=C(/C=C/c1ccccc1)NC(=S)NNC(=O)c1cccnc1	-33	-15	6	-8	81*
O=c1c2oc3ccccc3c2[nH]c(=S)n1-c1ccccc1	18	-12	-35	11	66*
CC[C@H]1CCCCc2ccccc2[C@@H](C(=O)C[C@@H](O)CC(C)=O)OC1=O	-11	x	x	9	x
OC(c1ccccc1)C(NCc1ccccc1)c1ccccc1 (stereo not drawn)	4	x	x	x	x
CC1CCN(CC(=O)N2CCCc3c2c(=O)oc2ccc(OCc4ccccc4)cc32)CC1	9	-28	1	-1	22
Cc1nn(-c2ccccc2)nc1C(=O)Nc1cccc(C(=O)NC2CC2)c1	7	x	x	x	x
COc1cc(C(=O)NNC(=S)NC(=O)c2ccc(Cl)cc2)cc(OC)c1OC	-35	-12	5	-14	61*
COc1ccc(S(=O)(=O)Nc2ccc(C)cn2)cc1	-1	x	x	-2	x
Oc1ccc(Cn2ccnc2)c2cccnc12	-14	3	40	-8	54*
Cn1c(SCC(=O)N/N=C/C=C\c2ccco2)nc2ccccc21	62*	-64	12	9	45
